Measured values published in ChEMBL document CHEMBL4346663, “N-Cinnamoylanthranilates as human TRPA1 modulators: Structure-activity relationships and channel binding sites” (Eur J Med Chem, 2019).
Active and inactive are the calls of the source. The rule behind the calls is not given here.

Columns and labels:
[1] = target: T1, Transient receptor potential cation channel subfamily A member 1 (Homo sapiens, UniProt O75762); assay: Antagonist activity at human TRPA1 expressed in HEK293 cells assessed as inhibition of CA-induced increase in calcium influx incubated for 10 mins prior to CA addition by Fluo-4-AM dye based fluorescence assayy; type: cell-based
[2] = system: Transient receptor potential cation channel subfamily A member 1 (Homo sapiens), O75762 [F944A]; assay: Antagonist activity at human TRPA1 Phe944Ala mutant expressed in HEK293 cells assessed as Ca2+ influx at 100 uM by fluorescence assay; type: cell-based
How it was run: (§1)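 hTRPA1 F909A or F944A mutant HEK293 stable clones, loaded with Fluo-4AM (2 µM, 45 min, room temperature). Compound pre-incubated 10 min before the standard agonist was added. FlexStation fluorescence (485/538 nm). ΔRFU normalized to the standard agonist response set at 100 %, after DMSO vehicle subtraction.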

[3] = system: Transient receptor potential cation channel subfamily A member 1 (Homo sapiens), O75762 [F909A]; assay: Antagonist activity at human TRPA1 Phe909Ala mutant expressed in HEK293 cells assessed as Ca2+ influx at 100 uM by fluorescence assay; type: cell-based; how it was run: as §1
[4] = target: T1, Transient receptor potential cation channel subfamily A member 1; assay: Agonist activity at human TRPA1 expressed in HEK293 cells assessed as increase in calcium influx at 30 uM by Fluo-4-AM dye based fluorescence assay relative to calcimycin; type: cell-based
How it was run: (§2)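 Stably transfected hTRPA1- or hTRPM8-HEK293 cells on poly-D-lysine plates for 48 h, loaded with Fluo-4AM (2 µM, 45 min, dark, room temperature), in isotonic HEPES buffer pH 7.4. FlexStation 240 s run: 20 s baseline, compound added, calcimycin added at 180 s. ΔRFU expressed as % calcimycin, DMSO-subtracted. Screening N = 3. Dose-response curves fitted for logEC50 (N = 3 in duplicate or triplicate).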

[5] = target: T2, Transient receptor potential cation channel subfamily M member 8 (Homo sapiens, UniProt Q7Z2W7); assay: Antagonist activity at human TRPM8 expressed in HEK293 cells assessed as increase in calcium influx at 100 uM incubated for 10 mins prior to WS5 challenge by Fluo-4-AM dye based fluorescence assay relative to WS5; type: cell-based; set-up: scale not given: the % may be the effect or the level left
How it was run: (§3)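 hTRPM8-HEK293 cells loaded with Fluo-4AM (2 µM, 45 min). Test compound pre-incubated 10 min before WS5 standard agonist. FlexStation fluorescence at 485/538 nm. ΔRFU given as % of WS5 response after DMSO vehicle subtraction. N = 3. IC50 from dose-response curves.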
Target sequence in this assay (Q7Z2W7 whole entry, looked up): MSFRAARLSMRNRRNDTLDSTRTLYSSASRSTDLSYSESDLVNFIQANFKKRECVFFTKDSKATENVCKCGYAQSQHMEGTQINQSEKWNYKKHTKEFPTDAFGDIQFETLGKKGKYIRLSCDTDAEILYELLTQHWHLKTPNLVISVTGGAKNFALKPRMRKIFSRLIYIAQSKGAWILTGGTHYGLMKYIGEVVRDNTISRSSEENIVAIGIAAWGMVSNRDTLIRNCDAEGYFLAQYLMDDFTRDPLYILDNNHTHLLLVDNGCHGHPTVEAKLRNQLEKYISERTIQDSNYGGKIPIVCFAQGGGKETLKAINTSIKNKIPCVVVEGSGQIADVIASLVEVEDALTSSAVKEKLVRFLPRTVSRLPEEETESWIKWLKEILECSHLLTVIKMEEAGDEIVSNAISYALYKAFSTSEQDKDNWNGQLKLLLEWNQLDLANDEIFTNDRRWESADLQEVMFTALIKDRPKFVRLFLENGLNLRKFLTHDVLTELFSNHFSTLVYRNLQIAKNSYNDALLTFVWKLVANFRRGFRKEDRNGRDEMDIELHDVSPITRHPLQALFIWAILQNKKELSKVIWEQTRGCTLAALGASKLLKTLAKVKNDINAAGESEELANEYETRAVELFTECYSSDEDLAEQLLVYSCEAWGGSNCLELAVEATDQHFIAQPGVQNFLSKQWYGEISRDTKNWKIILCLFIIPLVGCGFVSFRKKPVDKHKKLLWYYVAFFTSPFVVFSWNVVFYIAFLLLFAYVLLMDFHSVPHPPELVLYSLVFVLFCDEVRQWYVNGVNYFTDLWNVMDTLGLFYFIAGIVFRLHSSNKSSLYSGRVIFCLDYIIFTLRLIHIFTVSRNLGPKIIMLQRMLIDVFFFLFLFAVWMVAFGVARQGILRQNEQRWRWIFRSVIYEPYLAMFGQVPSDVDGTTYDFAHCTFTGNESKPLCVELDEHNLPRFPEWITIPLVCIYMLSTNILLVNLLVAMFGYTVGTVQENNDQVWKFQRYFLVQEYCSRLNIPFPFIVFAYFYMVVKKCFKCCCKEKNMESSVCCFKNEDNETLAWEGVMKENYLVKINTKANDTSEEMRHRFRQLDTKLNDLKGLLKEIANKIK

[6] = target: T1, Transient receptor potential cation channel subfamily A member 1; assay: Antagonist activity at human TRPA1 expressed in HEK293 cells assessed as increase in calcium influx at 100 uM incubated for 10 mins prior to CA addition by Fluo-4-AM dye based fluorescence assay relative to CA; type: cell-based; set-up: scale not given: the % may be the effect or the level left
How it was run: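 hTRPA1-HEK293 cells loaded with Fluo-4AM (2 µM). Compound pre-incubated 10 min, then cinnamaldehyde standard agonist added. FlexStation read, ex 485/em 538 nm. ΔRFU normalized to the CA response set at 100 % after DMSO vehicle subtraction. N = 3. logIC50 taken from dose-response fits.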

[7] = target: T2, Transient receptor potential cation channel subfamily M member 8; assay: Agonist activity at human TRPM8 expressed in HEK293 cells assessed as increase in calcium influx at 30 uM by Fluo-4-AM dye based fluorescence assay relative to calcimycin; type: cell-based; how it was run: as §2
Target sequence in this assay (Q7Z2W7 whole entry, looked up): as above

[8] = target: T1, Transient receptor potential cation channel subfamily A member 1; assay: Agonist activity at human TRPA1 expressed in HEK293 cells assessed as increase in calcium influx by Fluo-4-AM dye based fluorescence assay; type: cell-based; conditions: read-out: EC50; how it was run: as §2
[9] = target: T1, Transient receptor potential cation channel subfamily A member 1; assay: Irreversible desensitizing activity at human TRPA1 expressed in HEK293 cells assessed as CA-induced increase in Ca2+ influx at >30 uM pretreated with compound followed by drug wash-out and CA challenge by Fluo-4-AM dye based fluorescence assay; type: cell-based
How it was run: (§4)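 hTRPA1-HEK293 cells loaded with Fluo-4AM were pre-incubated with compound, then washed and resuspended in fresh assay buffer. The response to cinnamaldehyde (30 µM) was then measured by FlexStation calcium fluorescence.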

[10] = target: T2, Transient receptor potential cation channel subfamily M member 8; assay: Agonist activity at human TRPM8 expressed in HEK293 cells assessed as increase in calcium influx at 100 uM by Fluo-4-AM dye based fluorescence assay relative to calcimycin; type: cell-based; how it was run: as §2
Target sequence in this assay (Q7Z2W7 whole entry, looked up): as above

[11] = Dissociation constant, pKa of the compound at pH 7.4; type: physicochemical
[12] = target: T1, Transient receptor potential cation channel subfamily A member 1; assay: Reversible desensitizing activity at human TRPA1 expressed in HEK293 cells assessed as CA-induced increase in Ca2+ influx up to 30 uM pretreated with compound followed by drug wash-out and CA challenge by Fluo-4-AM dye based fluorescence assay; type: cell-based; how it was run: as §4
[13] = target: T1, Transient receptor potential cation channel subfamily A member 1; assay: Modulating activity at human TRPA1 expressed in HEK293 cells assessed as desensitization of CA-induced increase in Ca2+ influx at 10 uM measured within 10 mins by Fluo-4-AM dye based fluorescence assay; type: cell-based
How it was run: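 hTRPA1-HEK293 cells with Fluo-4AM. Real-time fluorescence recorded for 10 min after compound addition (10 µM), followed by challenge with cinnamaldehyde (30 µM) to assess desensitization of the agonist response.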

[14] = system: Transient receptor potential cation channel subfamily A member 1 (Homo sapiens), O75762 [F909A]; assay: Agonist activity at human TRPA1 Phe909Ala mutant expressed in HEK293 cells assessed as Ca2+ influx at 100 uM by fluorescence assay; type: cell-based
How it was run: (§5)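 HEK293 cells stably expressing hTRPA1 point mutants, made by FuGENE 6 transfection, G418 (0.5 mg ml-1) selection and single-cell cloning, grown in DMEM with 25 mM HEPES, 10% FBS and geneticin. Ca2+ influx was read by Fluo dye fluorescence at room temperature, with calcimycin added at the end. Response was ΔRFU as % of calcimycin, with the DMSO vehicle subtracted.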

[15] = target: Transient receptor potential cation channel subfamily A member 1 (Mus musculus, UniProt Q8BLA8); assay: Agonist activity at mouse TRPA1 expressed in CHO cells assessed as increase in calcium influx by patch clamp electrophysiology method; type: cell-based
[16] = system: Transient receptor potential cation channel subfamily A member 1 (Homo sapiens), O75762 [F944A]; assay: Agonist activity at human TRPA1 Phe944Ala mutant expressed in HEK293 cells assessed as Ca2+ influx at 100 uM by fluorescence assay; type: cell-based; how it was run: as §5
[17] = system: Transient receptor potential cation channel subfamily A member 1 (Homo sapiens), O75762 [C621A]; assay: Agonist activity at human TRPA1 […] mutant expressed in HEK293 cells assessed as Ca2+ influx at 100 uM by fluorescence assay; type: cell-based
[18] = species: Cavia porcellus; assay: Antagonist activity at TRPA1 in Dunkin-Hartley guinea pig vagus nerve assessed as inhibition of ACR-stimulated vagus nerve by measuring depolarization at 300 uM incubated for 10 mins followed by ACR stimulation for 140 secs […]
How it was run: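 Guinea pig vagus nerve (male Dunkin-Hartley) in Krebs-Henseleit buffer; compound from DMSO stock diluted 1000×. Two control acrolein (300 µM, 2 min) responses, each washed to baseline. Then 10 min compound pretreatment and re-stimulation with acrolein 300 µM for 2 min 20 s. After washout, a recovery acrolein response was taken. Depolarization recorded in mV.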

[19] = species: Cavia porcellus; assay: Agonist activity at TRPA1 in Dunkin-Hartley guinea pig vagus nerve assessed as activation of vagus nerve by measuring depolarization at 300 uM […]
How it was run: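 Isolated vagus nerves from male Dunkin-Hartley guinea pigs (300-400 g, eight animals). Compound DMSO stocks diluted 1000× in Krebs-Henseleit buffer. Viability checked with capsaicin (1 µM) at the start and acrolein (300 µM) at the end. Single non-cumulative concentrations applied for 2 min each, with KH wash to baseline between them. DMSO vehicle run alike. Depolarization recorded in mV.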

[20] = system: Transient receptor potential cation channel subfamily A member 1 (Homo sapiens), O75762 [F909A]; assay: Agonist activity at human TRPA1 Phe909Ala mutant expressed in HEK293 cells assessed as Ca2+ influx […] fluorescence assay; type: cell-based
How it was run: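 HEK293 cells stably expressing hTRPA1 point mutants (C621A, F909A or F944A), single-cell cloned under G418 selection. Cells plated on poly-D-lysine for 48 h, loaded with Fluo-4AM 2 µM for 45 min at room temperature. FlexStation read (ex 485/em 538 nm): 20 s baseline, compound added, calcimycin added at 180 s. Response expressed as % calcimycin from ΔRFU, vehicle-subtracted, and compared with wild-type hTRPA1 cells.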

[21] = target: T2, Transient receptor potential cation channel subfamily M member 8; assay: Antagonist activity at human TRPM8 expressed in HEK293 cells assessed as inhibition in WS5-induced increase in calcium influx incubated for 10 mins prior to WS5 challenge by Fluo-4-AM dye based fluorescence assay; type: cell-based; how it was run: as §3
Target sequence in this assay (Q7Z2W7 whole entry): as the sequence (Q7Z2W7 whole entry, looked up) above

Sequence of Transient receptor potential cation channel subfamily A member 1 (Homo sapiens), O75762 [F909A] (O75762 whole entry F909A): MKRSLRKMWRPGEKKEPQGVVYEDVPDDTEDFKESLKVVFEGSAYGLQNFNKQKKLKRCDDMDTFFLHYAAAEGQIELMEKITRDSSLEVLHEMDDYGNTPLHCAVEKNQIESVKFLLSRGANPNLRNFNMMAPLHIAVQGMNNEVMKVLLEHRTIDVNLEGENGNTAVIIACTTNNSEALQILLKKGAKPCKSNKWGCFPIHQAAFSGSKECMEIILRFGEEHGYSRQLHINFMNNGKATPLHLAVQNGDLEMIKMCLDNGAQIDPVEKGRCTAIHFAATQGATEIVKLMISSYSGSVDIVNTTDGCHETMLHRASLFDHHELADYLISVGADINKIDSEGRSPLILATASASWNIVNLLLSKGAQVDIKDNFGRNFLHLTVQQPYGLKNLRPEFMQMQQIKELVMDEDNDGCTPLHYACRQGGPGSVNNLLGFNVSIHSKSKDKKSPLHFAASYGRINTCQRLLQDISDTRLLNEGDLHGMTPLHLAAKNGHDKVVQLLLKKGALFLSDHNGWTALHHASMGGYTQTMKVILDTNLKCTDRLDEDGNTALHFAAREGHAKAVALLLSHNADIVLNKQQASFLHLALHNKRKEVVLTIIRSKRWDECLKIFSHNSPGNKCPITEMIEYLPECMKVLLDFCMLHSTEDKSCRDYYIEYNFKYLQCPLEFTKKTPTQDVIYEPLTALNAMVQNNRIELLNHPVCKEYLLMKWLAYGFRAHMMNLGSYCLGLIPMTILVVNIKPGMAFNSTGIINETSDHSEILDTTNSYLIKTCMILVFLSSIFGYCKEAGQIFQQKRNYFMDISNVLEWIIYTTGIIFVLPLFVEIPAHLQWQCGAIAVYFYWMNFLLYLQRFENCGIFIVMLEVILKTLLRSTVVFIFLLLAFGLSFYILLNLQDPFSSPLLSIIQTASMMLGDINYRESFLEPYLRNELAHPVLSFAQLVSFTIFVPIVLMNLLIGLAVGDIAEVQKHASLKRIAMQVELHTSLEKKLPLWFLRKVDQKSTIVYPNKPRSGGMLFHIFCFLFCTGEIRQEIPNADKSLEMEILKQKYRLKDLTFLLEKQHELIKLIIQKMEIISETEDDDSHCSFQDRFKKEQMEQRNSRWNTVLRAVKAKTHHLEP
T1 sequence (O75762 whole entry): as the sequence (O75762 whole entry F909A) above, with A909F counted along it
Sequence of Transient receptor potential cation channel subfamily A member 1 (Mus musculus, UniProt Q8BLA8) (Q8BLA8 whole entry): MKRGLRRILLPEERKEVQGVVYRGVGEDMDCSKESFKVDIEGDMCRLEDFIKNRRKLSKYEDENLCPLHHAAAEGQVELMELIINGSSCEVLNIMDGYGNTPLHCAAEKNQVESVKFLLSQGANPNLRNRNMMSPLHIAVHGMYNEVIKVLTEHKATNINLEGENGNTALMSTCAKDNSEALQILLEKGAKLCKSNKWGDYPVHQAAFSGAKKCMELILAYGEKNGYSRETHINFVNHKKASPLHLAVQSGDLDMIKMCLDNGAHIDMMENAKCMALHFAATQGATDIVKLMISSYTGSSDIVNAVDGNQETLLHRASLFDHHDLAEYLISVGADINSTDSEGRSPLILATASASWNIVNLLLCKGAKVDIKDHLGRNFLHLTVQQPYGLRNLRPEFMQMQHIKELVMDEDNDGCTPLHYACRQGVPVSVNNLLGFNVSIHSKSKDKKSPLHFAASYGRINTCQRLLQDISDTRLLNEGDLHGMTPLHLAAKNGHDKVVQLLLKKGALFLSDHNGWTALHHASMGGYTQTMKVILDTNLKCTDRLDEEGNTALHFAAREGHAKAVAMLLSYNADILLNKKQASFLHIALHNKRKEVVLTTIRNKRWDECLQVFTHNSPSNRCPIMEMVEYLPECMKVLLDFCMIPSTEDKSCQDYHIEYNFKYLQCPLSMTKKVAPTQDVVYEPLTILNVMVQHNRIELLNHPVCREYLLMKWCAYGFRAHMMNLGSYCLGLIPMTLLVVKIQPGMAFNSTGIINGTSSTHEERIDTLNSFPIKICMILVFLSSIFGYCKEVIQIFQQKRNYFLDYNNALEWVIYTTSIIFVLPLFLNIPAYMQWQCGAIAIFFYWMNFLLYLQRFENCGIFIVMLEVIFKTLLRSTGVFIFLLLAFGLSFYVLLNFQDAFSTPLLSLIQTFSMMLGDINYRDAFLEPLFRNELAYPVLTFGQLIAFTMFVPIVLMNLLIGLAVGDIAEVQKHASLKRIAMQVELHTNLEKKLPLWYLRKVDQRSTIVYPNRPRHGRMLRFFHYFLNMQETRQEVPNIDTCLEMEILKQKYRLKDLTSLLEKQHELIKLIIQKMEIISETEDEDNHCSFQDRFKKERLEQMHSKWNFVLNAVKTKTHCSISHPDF
Sequence of Transient receptor potential cation channel subfamily A member 1 (Homo sapiens), O75762 [F944A] (O75762 whole entry F944A): as the sequence (O75762 whole entry F909A) above, with A909F, F944A counted along it
Sequence of Transient receptor potential cation channel subfamily A member 1 (Homo sapiens), O75762 [C621A] (O75762 whole entry C621A): as the sequence (O75762 whole entry F909A) above, with C621A, A909F counted along it

O=C(NCc1ccc(Cl)cc1)[C@@H]1CCCN1S(=O)(=O)c1ccc(F)cc1
IC50 [1]: 10 µM | Activity [2]: inactive | Activity [3]: inactive

O=C(/C=C/c1ccc(F)cc1)Nc1ccccc1C(=O)O
Activity [4]: 37% | Activity [5]: 61% | IC50 [1]: 26 µM | Activity [6]: 13% | Activity [7]: inactive | EC50 [8]: 30 µM | Activity [9]: Active | Activity [10]: inactive | pKa [11]: 3.4 | Activity [12]: Active | Activity [13]: Active

CC1CCC(C(C)C)C(O)C1 (stereo unspecified) [MENTHOL]
Activity [14]: inactive | EC50 [15]: 95 µM | EC50 [8]: 30 µM | Activity [16]: inactive | Activity [17]: inactive

O=C(/C=C/c1ccc(O)cc1)Nc1ccccc1C(=O)O
Activity [4]: 1% | Activity [5]: 70% | IC50 [1]: 43 µM | Activity [6]: 35% | Activity [7]: inactive | inhibition [18]: inactive | Activity [19]: Active | Activity [3]: inactive | Activity [10]: inactive | pKa [11]: 3.5

CC(C)c1ccc(NC(=O)Cn2cnc3c2c(=O)n(C)c(=O)n3C)cc1
IC50 [1]: 18 µM | Activity [3]: Active

CN1CCC[C@H]1c1cccnc1 [NICOTINE]
EC50 [15]: 10 µM | EC50 [8]: 2 µM | Activity [20]: Active

O=C(/C=C/c1ccccc1Cl)Nc1ccccc1C(=O)O
Activity [4]: 44% | IC50 [21]: 21 µM | Activity [5]: 25% | IC50 [1]: 11 µM | Activity [6]: 5% | Activity [7]: inactive | EC50 [8]: 42 µM | Activity [9]: Active | Activity [10]: inactive | pKa [11]: 3.4 | Activity [12]: Active | Activity [13]: Active
